# From ChEMBL document CHEMBL1122162, “Carbocyclic analogue of 3-deazaadenosine: a novel antiviral agent using S-adenosylhomocysteine hydrolase as a pharmacological target” (1982)
# Activity calls are given as the source filed them. The calls are words filed in the database; no cut-off is given here.
# How the values were obtained:
# Rattus norvegicus [1] = species on record: Rattus norvegicus; test: Inhibition of oncogenic transformation expressed as number of foci on day 5 in HL-23 virus infected rat kidney cells (NRK 153C17) at 0.5 uM; type: functional
# Summary of the method: (§1)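 NRK 153 C1 7 rat kidney cells infected with HL-23 virus in the presence of compound at 0–4 μM. Foci were stained with Giemsa and counted per dish on day 5. % inhibition was derived from focus counts relative to the untreated dish.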
# Rattus norvegicus [2] = species on record: Rattus norvegicus; test: Percent inhibition of oncogenic transformation of HL-23 virus infected rat kidney cells (NRK 153C17) at 0.25 uM; type: functional; summary of the method: as §1
# Rattus norvegicus [3] = species on record: Rattus norvegicus; test: Percent inhibition of oncogenic transformation of HL-23 virus infected rat kidney cells (NRK 153C17) at 1 uM; type: functional; summary of the method: as §1
# Rattus norvegicus [4] = species on record: Rattus norvegicus; test: Percent inhibition of oncogenic transformation of HL-23 virus infected rat kidney cells (NRK 153C17) at 4 uM; type: functional; summary of the method: as §1
# Rattus norvegicus [5] = species on record: Rattus norvegicus; test: Percent inhibition of oncogenic transformation of HL-23 virus infected rat kidney cells (NRK 153C17) at 0.5 uM; type: functional; summary of the method: as §1
# Rattus norvegicus [6] = species on record: Rattus norvegicus; test: Inhibition of oncogenic transformation was assayed by infecting normal rat kidney cells (NRK 153C17) with HL-23 virus and counting the %control cell number on day 3 at a concentration of 0 uM; type: functional
# Summary of the method: (§2)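 Normal rat kidney cells (NRK 153 C1 7) infected with HL-23 virus, a C-type virus isolated from human acute myelogenous leukemia cells, and exposed to compound at 0–4 μM. Cell number determined on day 3 and expressed as % of control.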
# Rattus norvegicus [7] = species on record: Rattus norvegicus; test: Inhibition of oncogenic transformation expressed as %control cell number on day 3 in HL-23 virus infected rat kidney cells (NRK 153C17) at 0.5 uM; type: functional; summary of the method: as §2
# Mus musculus [8] = species on record: Mus musculus; test: In vitro antiviral activity against vaccinia virus (strain Lederle chorioallantoic) grown in mouse fibroblasts cells, clone L-929, expressed as VR; type: functional, Fibroblast
# Rattus norvegicus [9] = species on record: Rattus norvegicus; test: Percent inhibition of oncogenic transformation of HL-23 virus infected rat kidney cells (NRK 153C17) at 0 uM; type: functional; summary of the method: as §1
# Mus musculus [10] = species on record: Mus musculus; test: In vitro antiviral activity against herpes simplex virus type 1 (strain E-377) grown in mouse fibroblasts cells, clone L-929, expressed as virus rating (VR); type: functional, Fibroblast
# Rattus norvegicus [11] = species on record: Rattus norvegicus; test: Inhibition of oncogenic transformation expressed as number of foci on day 5 in HL-23 virus infected rat kidney cells (NRK 153C17) at 2 uM; type: functional; summary of the method: as §1
# Rattus norvegicus [12] = species on record: Rattus norvegicus; test: Inhibition of oncogenic transformation expressed as number of foci on day 5 in HL-23 virus infected rat kidney cells (NRK 153C17) at 0 uM; type: functional; summary of the method: as §1
# Mus musculus [13] = species on record: Mus musculus; test: Effect in mouse infected with herpes simplex virus type-1; observed effects diminished with time; type: functional, organism-based
# Rattus norvegicus [14] = species on record: Rattus norvegicus; test: Inhibition of oncogenic transformation expressed as number of foci on day 5 in HL-23 virus infected rat kidney cells (NRK 153C17) at 4 uM; type: functional; summary of the method: as §1
# Mus musculus [15] = species on record: Mus musculus; test: Minimum Inhibitory concentration of the drug required for 50% inhibition of herpes simplex virus type 1 (strain E-377) -induced cytopathogenic effects in infected cell cultures.; type: functional
# Mus musculus [16] = species on record: Mus musculus; test: Effect in mouse infected with vaccinia virus; observed effects seen; type: functional, organism-based
# Rattus norvegicus [17] = species on record: Rattus norvegicus; test: Inhibition of oncogenic transformation expressed as number of foci on day 5 in HL-23 virus infected rat kidney cells (NRK 153C17) at 0.25 uM; type: functional; summary of the method: as §1
# Rattus norvegicus [18] = species on record: Rattus norvegicus; test: Inhibition of oncogenic transformation expressed as %control cell number on day 3 in HL-23 virus infected rat kidney cells (NRK 153C17) at 1 uM; type: functional; summary of the method: as §2
# Rattus norvegicus [19] = species on record: Rattus norvegicus; test: Inhibition of oncogenic transformation expressed as number of foci on day 5 in HL-23 virus infected rat kidney cells (NRK 153C17) at 1 uM; type: functional; summary of the method: as §1
# Rattus norvegicus [20] = species on record: Rattus norvegicus; test: Percent inhibition of oncogenic transformation of HL-23 virus infected rat kidney cells (NRK 153C17) at 2 uM; type: functional; summary of the method: as §1
# Rattus norvegicus [21] = species on record: Rattus norvegicus; test: Inhibition of oncogenic transformation expressed as %control cell number on day 3 in HL-23 virus infected rat kidney cells (NRK 153C17) at 4 uM; type: functional; summary of the method: as §2
# Rattus norvegicus [22] = species on record: Rattus norvegicus; test: Inhibition of oncogenic transformation expressed as %control cell number on day 3 in HL-23 virus infected rat kidney cells (NRK 153C17) at 0.25 uM; type: functional; summary of the method: as §2
# Rattus norvegicus [23] = species on record: Rattus norvegicus; test: Inhibition of oncogenic transformation expressed as %control cell number on day 3 in HL-23 virus infected rat kidney cells (NRK 153C17) at 2 uM; type: functional; summary of the method: as §2
# Mus musculus [24] = species on record: Mus musculus; test: Minimum Inhibitory concentration of the drug required for 50% inhibition of vaccinia virus (strain Lederle chorioallantoic) -induced cytopathogenic effects in infected cell cultures.; type: functional
# Mus musculus [25] = species on record: Mus musculus; test: In vitro antiviral activity against herpes simplex virus type 1 (strain E-377) grown in mouse fibroblasts cells, clone L-929, expressed as virus ration (VR); type: functional, Fibroblast
# Mus musculus [26] = species on record: Mus musculus; test: Minimum Inhibitory concentration of the drug required for 50% inhibition vaccinia virus (strain Lederle chorioallantoic)-induced cytopathogenic effects in infected cell cultures.; type: functional
# Mus musculus [27] = species on record: Mus musculus; test: Effect in mouse infected with herpes simplex virus type-1; observed effects seen; type: functional, organism-based
smiles,measurement,setting,value
Nc1nccc2c1ncn2[C@@H]1C[C@H](CO)[C@@H](O)[C@H]1O [3-DEAZAARISTEROMYCIN A],No. of foci per dish,Rattus norvegicus [1],65
same,inhibition at 0.25 µM,Rattus norvegicus [2],44%
same,inhibition at 1 µM,Rattus norvegicus [3],76%
same,inhibition at 4 µM,Rattus norvegicus [4],99%
same,inhibition at 0.5 µM,Rattus norvegicus [5],44%
same,Control cell number,Rattus norvegicus [6],100%
same,Control cell number,Rattus norvegicus [7],96%
same,Virus rating,Mus musculus [8],2.8
same,Inhibition,Rattus norvegicus [9],0%
same,Virus rating,Mus musculus [10],1.1
same,No. of foci per dish,Rattus norvegicus [11],9
same,No. of foci per dish,Rattus norvegicus [12],115
same,Activity,Mus musculus [13],+ to +/-
same,No. of foci per dish,Rattus norvegicus [14],1
same,MIC,Mus musculus [15],238 µg/mL
same,Activity,Mus musculus [16],observed effects seen
same,No. of foci per dish,Rattus norvegicus [17],64
same,Control cell number,Rattus norvegicus [18],81%
same,No. of foci per dish,Rattus norvegicus [19],28
same,inhibition at 2 µM,Rattus norvegicus [20],92%
same,Control cell number,Rattus norvegicus [21],53%
same,Control cell number,Rattus norvegicus [22],100%
same,Control cell number,Rattus norvegicus [23],71%
same,MIC,Mus musculus [24],1.9 µg/mL
Nc1nccc2c1ncn2[C@@H]1O[C@H](CO)[C@@H](O)[C@H]1O,Virus rating,Mus musculus [25],0.5
Nc1ncnc2c1ncn2[C@@H]1O[C@H](CO)[C@@H](O)[C@@H]1O [VIDARABINE],MIC,Mus musculus [26],19.2 µg/mL
same,Virus rating,Mus musculus [8],1.2
same,Virus rating,Mus musculus [10],3.2
same,MIC,Mus musculus [15],2.1 µg/mL
same,Activity,Mus musculus [16],Active
same,Activity,Mus musculus [27],Active
